Test results as given in ChEMBL document CHEMBL1155806, “Inorganic polyhedral metallacarborane inhibitors of HIV protease: a new approach to overcoming antiviral resistance” (J Med Chem, 2008).

Legend:
Protease = Protease (Human immunodeficiency virus 1, UniProt Q9YQ12); assay: Inhibition of wild-type HIV1 BH10 protease expressed in Escherichia coli by spectrophotometric assay
In short: (§1)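 Recombinant PR refolded from inclusion bodies and purified. 8-10 pmol enzyme in 1 mL 0.1 M sodium acetate pH 4.7, 0.3 M NaCl, 4 mM EDTA. Ki obtained by fitting the Williams–Morrison competitive inhibition equation.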

[1] = target: Human immunodeficiency virus type 1 protease (Human immunodeficiency virus 1, UniProt Q72874, A71V/I54V/I84V/L10I/L24I/L33F/L63P/M46L/V82A); assay: Inhibition of HIV1 recombinant protease L10I/L24I/L33F/M46L/I54V/L63P/A71V/V82A/I84V mutant expressed in Escherichia coli by spectrophotometric assay; in short: as §1
[2] = target: Human immunodeficiency virus type 1 protease (Human immunodeficiency virus 1, UniProt Q72874, A71V/E35D/F53L/H69K/I54V/I84V/I93L/K20R/L10F/L19I/L33F/L63P/L89M/L90M/M36I/R41K/T74P); assay: Inhibition of HIV1 recombinant protease L10F/L19I/K20R/L33F/E35D/M36I/R41K/F53L/I54V/L63P/H69K/A71V/T74P/I84V/L89M/L90M/I93L mutant expressed in Escherichia coli by spectrophotometric assay; in short: as §1
[3] = Ratio of Ki for HIV1 recombinant protease V32I/I47A mutant to Ki for wild-type HIV1 BH10 protease; parameters: species or system Human immunodeficiency virus 1
[4] = Ratio of Ki for HIV1 recombinant protease M46I/A71V/V82T/I84V mutant to Ki for wild-type HIV1 BH10 protease; parameters: species or system Human immunodeficiency virus 1
[5] = Ratio of Ki for HIV1 recombinant protease D30N/N88D mutant to Ki for wild-type HIV1 BH10 protease; parameters: species or system Human immunodeficiency virus 1
[6] = target: Human immunodeficiency virus type 1 protease (Human immunodeficiency virus 1, UniProt Q72874, I47A/V32I); assay: Inhibition of HIV1 recombinant protease V32I/I47A mutant expressed in Escherichia coli by spectrophotometric assay; in short: as §1
[7] = Ratio of Ki for HIV1 recombinant protease L10I/L24I/L33F/M46L/[…]/L63P/A71V/V82A/I84V mutant to Ki for wild-type HIV1 BH10 protease expressed in Escherichia coli; parameters: species or system Human immunodeficiency virus 1
[8] = Ratio of Ki for HIV1 recombinant protease L10I/I15V/E35D/N37S/R41K/I62V/L63P/A71V/G73S/L90M mutant to Ki for wild-type HIV1 BH10 protease; parameters: species or system Human immunodeficiency virus 1
[9] = target: Human immunodeficiency virus type 1 protease (Human immunodeficiency virus 1, UniProt Q72874, A71V/E35D/G73S/I15V/I62V/L10I/L63P/L90M/N37S/R41K); assay: Inhibition of HIV1 recombinant protease L10I/I15V/E35D/N37S/R41K/I62V/L63P/A71V/G73S/L90M mutant expressed in Escherichia coli by spectrophotometric assay
[10] = Ratio of Ki for HIV1 recombinant protease A71V/V82T/I84V mutant to Ki for wild-type HIV1 BH10 protease; parameters: species or system Human immunodeficiency virus 1
[11] = target: Human immunodeficiency virus type 1 protease (Human immunodeficiency virus 1, UniProt Q72874, A71V/I84V/M46I/V82T); assay: Inhibition of HIV1 recombinant protease M46I/A71V/V82T/I84V mutant expressed in Escherichia coli by spectrophotometric assay; in short: as §1
[12] = target: Human immunodeficiency virus type 1 protease (Human immunodeficiency virus 1, UniProt Q72874, D30N/N88D); assay: Inhibition of HIV1 recombinant protease D30N/N88D mutant expressed in Escherichia coli by spectrophotometric assay; in short: as §1
[13] = Ratio of Ki for HIV1 recombinant protease L10F/L19I/K20R/L33F/E35D/M36I/R41K/F53L/I54V/L63P/H69K/A71V/T74P/I84V/L89M/L90M/I93L mutant to Ki for wild-type HIV1 BH10 protease; parameters: species or system Human immunodeficiency virus 1
[14] = target: Human immunodeficiency virus type 1 protease (Human immunodeficiency virus 1, UniProt Q72874, A71V/I84V/V82T); assay: Inhibition of HIV1 recombinant protease A71V/V82T/I84V mutant expressed in Escherichia coli by spectrophotometric assay; in short: as §1

Compound | Ki (Protease) [nM] | Ki [1] [nM] | Ki [2] [nM] | Ki ratio [3] | Ki ratio [4] | Ki ratio [5] | Ki [6] [nM] | Ki ratio [7] | Ki ratio [8] | Ki [9] [nM] | Ki ratio [10] | Ki [11] [nM] | Ki [12] [nM] | Ki ratio [13] | Ki [14] [nM]
CC(C)CN(C[C@@H](O)[C@H](Cc1ccccc1)NC(=O)O[C@H]1CCOC1)S(=O)(=O)c1ccc(N)cc1 | […] | 4.1 | – | – | – | – | – | – | – | – | – | – | – | – | –
Cc1c(O)cccc1C(=O)N[C@@H](CSc1ccccc1)[C@H](O)CN1C[C@H]2CCCC[C@H]2C[C@H]1C(=O)NC(C)(C)C | 0.07 | – | – | – | – | – | – | – | – | – | – | – | – | – | –
COC(=O)N[C@H](C(=O)N[C@@H](Cc1ccccc1)[C@@H](O)CN(Cc1ccc(-c2ccccn2)cc1)NC(=O)[C@@H](NC(=O)OC)C(C)(C)C)C(C)(C)C [ATAZANAVIR] | 0.024 | 1.2 | 0.054 | 7.1 | 32 | 2.3 | 0.17 | 50 | 3.2 | 0.076 | 9.4 | 0.76 | 0.055 | 2.3 | 0.23
